Results published in the array DNA melting data of Ke et al. (doi:10.1101/2024.01.08.574731).

How the values were obtained:
[1] = folding enthalpy; higher = less favourable; fluorescence melt of hairpins on a sequencing array, two-state fit; conditions: sodium 0.088 M
How it was run: (§1)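 Library hairpins on a sequenced MiSeq flow cell carried annealed Cy3 and quencher oligos, and their Cy3 fluorescence was imaged in 50 mM Na-HEPES pH 8.0 with 25 mM NaCl, in 2.5 °C steps up to 60 °C. Signals were normalised to Cy3 before quenching and to control constructs. Melting temperature and folding enthalpy were obtained from bootstrapped two-state fits, combined by inverse-variance weighting across four replicates, and the fitted temperatures were then raised by 9.35 °C to match UV melts.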

[2] = melting temperature; fluorescence melt of hairpins on a sequencing array, two-state fit, raised by 9.35 °C to match UV melts; conditions: sodium 0.088 M
How it was run: as §1

Sequence | folding enthalpy [1] [kcal/mol] | Tm [2] [°C]
GCCCACGGAAACGTAGGC (((.(((....))).))) | -30.6 | 48.4
GCCCAGCGAAAGCAGAGC ((.(.((....)).).)) | -10.9 | 41.2
GCCCAGCGAAAGCCGCGC ((.(.((....)).).)) | -10.1 | 45.7
GCCCAGCGAAAGCGGCGC ((.(.((....)).).)) | -17 | 64.5
GCCCAGGGAAACCCAGGC (((..((....))..))) | -25.6 | 44.4
GCCCAGGGAAACCCGAGC ((.(.((....)).).)) | -6.87 | 28.3
GCCCAGGGAAACCCGGAC (.((.((....)).)).) | -4.63 | 28.6
GCCCATCGAAAGATTGGC (((.(((....))).))) | -27.3 | 47.8
GCCCATGCGAAAGCAGGC (((..(((....)))))) | -13.8 | 50.8
GCCCATTCGAAAGAAGGC (((..(((....)))))) | -15.8 | 33
GCCCCACGAAAGTGGGC (((.(((....)))))) | -10.9 | 65.5
GCCCCAGGAAACCGAGGC (((.(.(....).).))) | -16.3 | 32.6
GCCCCAGGAAACTGGGAC (.(((((....))))).) | -15.6 | 46.1
GCCCCATCGAAAGATGGC (((..(((....)))))) | -7.75 | 37.9
GCCCCCGAAAGGGCTGGC ((((((....)))..))) | -16.2 | 61.8
GCCCCCGAAAGGGTAGGC ((((((....)))..))) | -23.3 | 55.9
GCCCCCGAAAGGGTGGGC ((((((....)))..))) | -27.8 | 63.2
GCCCCCGCGAAAGCGGGC (((..(((....)))))) | -4.3 | 34.8
GCCCCGCGAAAGCACGGC (((..((....))..))) | -18.3 | 41.6
GCCCCGCGAAAGCCGAGC ((.(.((....)).).)) | -11.3 | 32.1
GCCCCGCGAAAGCCGTGC ((.(.((....)).).)) | -15.5 | 27.7
GCCCCGCGAAAGCGCAGC ((..(((....)))..)) | -7.42 | 40.3
GCCCCGCGAAAGCGGCGC ((.((((....)))).)) | -16.6 | 59.7

Sequence | folding enthalpy [1] [kcal/mol] | Tm [2] [°C]
GCCCCGCGAAAGCTGCGC ((.(.((....)).).)) | -13.6 | 36.6
GCCCCGCGAAAGCTGGGC ((((.((....)).)))) | -39.2 | 68.8
GCCCCTCGAAAGAGCGGC (((.(((....))).))) | -33 | 49.8
GCCCCTGCGAAAGCAGGC (((..(((....)))))) | -4.68 | 42.4
GCCCCTGGAAACAAGGGC ((((.((....)).)))) | -28.8 | 46.1
GCCCCTGGAAACAGGAGC ((.((((....)))).)) | -30.6 | 47.5
GCCCGACGAAAGTCGGC (((.(((....)))))) | -8.71 | 61.4
GCCCGCGAAAGCGACGGC ((((((....)))..))) | -22.3 | 54.9
GCCCGCGAAAGCGCCGGC ((((((....)))..))) | -17.5 | 52.3
GCCCGCGAAAGCGTTGGC ((((((....)))..))) | -23.2 | 56.2
GCCCGGCCGAAAGGCGGC (((..(((....)))))) | -13.2 | 57.6
GCCCGGCGAAAGCAGTGC ((.(.((....)).).)) | -18.2 | 40.5
GCCCGGCGAAAGCATGGC (((..((....))..))) | -19 | 56
GCCCGGCGAAAGCCCGGC (((.(((....))).))) | -17.1 | 60.5
GCCCGGCGAAAGCCGGC (((.(((....)))))) | -6.9 | 65.7
GCCCGGCGAAAGCTGTGC ((.(.((....)).).)) | -19.7 | 40.9
GCCCGGCGAAAGCTTGGC (((..((....))..))) | -18.8 | 52.4
GCCCGGGGAAACCCGGAC (.(((((....))))).) | -13.4 | 51.3
GCCCGGGGAAACCTGGGC ((((.((....)).)))) | -52.3 | 62.3
GCCCGTCGAAAGACAGGC (((.(((....))).))) | -39 | 55.3
GCCCTAGCGAAAGCTGGC (((..(((....)))))) | -13.7 | 48
GCCCTAGGAAACTAAGGC (((.(((....))).))) | -21.1 | 34
